Calls of active or inactive are those of the source. The rule behind the calls is not given here.
Legend:
Homo sapiens [1] = organism: Homo sapiens; experiment: Inhibition of DNA polymerase-alpha (unknown origin)
[2] = biological target: DNA polymerase beta (Homo sapiens) (UniProt P06746); experiment: Inhibition of DNA polymerase-beta (unknown origin)
[3] = Inhibition of HCV genotype 1b NS5Bdelta21 RNA dependent RNA polymerase expressed in Escherichia coli JM109 (DE3); parameters: species or system Hepatitis C virus subtype 1b
Homo sapiens [4] = organism: Homo sapiens; experiment: Inhibition of DdRp-2 (unknown origin)
Homo sapiens [5] = organism: Homo sapiens; experiment: Inhibition of DNA polymerase-gamma (unknown origin)
Enterovirus C = experiment: Inhibition of poliovirus RdRp
Hepatitis C virus = experiment: Antiviral activity against Hepatitis C virus Con1 genotype 1b expressing NS2-NS5B infected in human HuH7 cells after 72 hrs by luciferase reporter gene assay; assay type: functional, organism-based, Hepacivirus hominis; details: isolate Con1, Huh-7, 72 h
Procedure, shortened: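 Cells carrying a bicistronic luciferase reporter subgenomic replicon (Con1 GT-1b, NS2-NS5B coding region) were incubated with compound for 72 h. Relative luciferase levels were then read with Bright-Glo substrate, and EC50 values were derived from these readings.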

Cn1c(C2(NC(=O)c3ccc4c(C5CCCC5)c(-c5ncc(Br)cn5)n(C)c4c3)CCC2)nc2ccc(/C=C/C(=O)O)cc21 [DELEOBUVIR]
inhibition (Homo sapiens [1]): inactive | inhibition [2]: inactive | IC50 [3]: 50 nM | inhibition (Homo sapiens [4]): inactive | inhibition (Homo sapiens [5]): inactive | inhibition (Enterovirus C): inactive

Cc1c(C(=O)N[C@H](C)C(=O)Nc2ccc(/C=C/C(=O)O)cc2)ccc2c1nc(-c1ccoc1)n2C1CCCCC1
IC50 [3]: 890 nM

O=C(O)/C=C/c1ccc(NC(=O)C2(NC(=O)c3ccc4c(c3)nc(-c3ccoc3)n4C3CCCCC3)CCNCC2)cc1
EC50 (Hepatitis C virus): 5000 nM | IC50 [3]: 43 nM

Cc1cc2c(cc1C(=O)N[C@H](C)C(=O)Nc1ccc(/C=C/C(=O)O)cc1)nc(-c1ccoc1)n2C1CCCCC1
IC50 [3]: 4000 nM

COc1ccc2c(c1)OCCn1c-2c(C2CCCCC2)c2ccc(C(=O)NC3(C(=O)Nc4ccc(/C=C/C(=O)O)cc4)CCC3)cc21
EC50 (Hepatitis C virus): 4 nM | IC50 [3]: 560 nM

Cn1c(C2(NC(=O)c3ccc4c5c(n(C)c4c3)CCCC53CCCCC3)CCC2)nc2ccc(/C=C/C(=O)O)cc21
EC50 (Hepatitis C virus): 49 nM | IC50 [3]: 180 nM

C[C@@H](NC(=O)c1ccc2c(n1)nc(-c1ccoc1)n2C1CCCCC1)C(=O)Nc1ccc(/C=C/C(=O)O)cc1
IC50 [3]: 330 nM

O=C(O)COc1ccc2[nH]cc(C[C@H](NC(=O)c3ccc4c(c3)nc(-c3ccoc3)n4C3CCCCC3)C(=O)O)c2c1
EC50 (Hepatitis C virus): 65000 nM

Cn1c(C(=O)O)cc2cc(NC(=O)C3(NC(=O)c4ccc5c(c4)nc(-c4ccoc4)n5C4CCCCC4)CCCNC3)ccc21 (single isomer, unassigned; enantiomer 2)
IC50 [3]: 84 nM

Cn1c(C(=O)O)cc2cc(NC(=O)C3(NC(=O)c4ccc5c(c4)nc(-c4ccoc4)n5C4CCCCC4)CCNCC3)ccc21
IC50 [3]: 55 nM

Cn1c2c(c3ccc(C(=O)O)cc31)C1(CCCCC1)CCC2
EC50 (Hepatitis C virus): > 11000 nM | IC50 [3]: 16000 nM

Cn1c(C2(NC(=O)c3ccc4c5c(n(C)c4c3)CCCC53CCCCC3)CCC2)nc2cc3cc(C(=O)O)sc3cc21
EC50 (Hepatitis C virus): 38 nM | IC50 [3]: 350 nM

C[C@@H](NC(=O)c1ccc2c(c1)nc(-c1ccoc1)n2C1CCCCC1)C(=O)Nc1ccc(/C=C/C(=O)O)cc1
IC50 [3]: 88 nM

CCOc1cc(NC(=O)C2(NC(=O)c3ccc4c5c(n(C)c4c3)CCCC53CCCCC3)CCC2)ccc1/C=C/C(=O)O
EC50 (Hepatitis C virus): 94 nM | IC50 [3]: 460 nM

Cn1c(C(=O)O)cc2cc(NC(=O)C3(NC(=O)c4ccc5c(c4)nc(-c4ccoc4)n5C4CCCCC4)CCCNC3)ccc21 (single isomer, unassigned; enantiomer 1)
IC50 [3]: 1300 nM

From ChEMBL document CHEMBL3120048 (J Med Chem, 2014)
